Measurements: ChEMBL document CHEMBL1828587, “Pyrazolo[1,5-a]pyrimidines, triazolo[1,5-a]pyrimidines and their tricyclic derivatives as corticotropin-releasing factor 1 (CRF₁) receptor antagonists” (Bioorg Med Chem, 2011)
The source made the active and inactive calls. No cut-off for these calls is given here.

Key:
[1] = target: T1, Corticotropin-releasing factor receptor 1 (Homo sapiens, UniProt P34998); assay: Antagonist activity at human CRF1 receptor expressed in CHO-K1 cells assessed as inhibition of CRF-induced cAMP accumulation after 15 mins by cAMP enzyme immunoassay; assay type: functional, cell-based
T1 sequence (P34998 whole entry): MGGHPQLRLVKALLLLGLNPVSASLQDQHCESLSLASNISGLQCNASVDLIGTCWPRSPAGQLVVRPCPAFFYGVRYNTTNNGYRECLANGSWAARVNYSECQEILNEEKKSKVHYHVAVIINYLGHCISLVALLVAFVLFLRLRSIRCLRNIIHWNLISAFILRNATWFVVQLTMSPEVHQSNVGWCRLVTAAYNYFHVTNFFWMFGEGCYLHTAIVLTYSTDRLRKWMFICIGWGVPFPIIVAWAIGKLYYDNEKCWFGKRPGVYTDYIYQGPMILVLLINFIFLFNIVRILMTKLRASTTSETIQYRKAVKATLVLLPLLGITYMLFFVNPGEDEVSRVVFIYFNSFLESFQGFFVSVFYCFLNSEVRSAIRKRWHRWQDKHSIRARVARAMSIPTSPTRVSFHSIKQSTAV
Summary of the method: (§1)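 CRF1-expressing CHO-K1 cells seeded at 1×10^4 cells/well and cultured overnight. Cells were washed with F-12 and preincubated 10 min at 37 °C in F-12 containing 1 mmol/l IBMX. Test compound (1–10000 nmol/l) was then added together with CRF (10 nmol/l in the added medium). After 15 min at 37 °C, intracellular cAMP was measured by enzyme immunoassay. IC50 was taken from concentration–response curves.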

[2] = target: T1, Corticotropin-releasing factor receptor 1; assay: Displacement of [125I]-CRF from human CRF1 receptor expressed in CHO-K1 cells after 2 hrs by gamma counting; assay type: cell-based
Summary of the method: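 Crude membranes were made from CRF1-expressing CHO-K1 cells in 50 mmol/l Tris-HCl with 10 mmol/l MgCl, 2 mmol/l EDTA and aprotinin. Membranes were incubated with 125I human/rat CRF (0.5 nmol/l solution added) and test compound (1~10000 nmol/L) for 2 h at room temperature. Bound and free ligand were separated by centrifugation and the pellet washed with PBS/0.01% Triton X-100, then gamma-counted. Nonspecific binding was defined with 1 µmol/l unlabeled CRF. IC50 was taken from concentration–response curves.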

[3] = Total clearance in rat at 1 mg/kg, iv; assay type: ADME, organism-based; set-up: dose 1 mg/kg, route intravenous; settings: in vivo
Summary of the method: (§2)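 Fasted male rats (n = 4) received 1 mg/kg iv in saline/30% HP-β-CD or 10 mg/kg po in saline/0.5% MC. Jugular blood was sampled up to 72 h, and plasma obtained by centrifugation and stored at -70 °C. AUC, Cmax, Tmax, T1/2, Vss and CL were derived from plasma concentration–time courses. F = dose-normalized AUCpo/AUCiv ×100.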

Rattus norvegicus = assay: Anxiolytic activity against swim-stress-induced anxiety like behavior in Sprague-Dawley rat assessed as increase in spent time in open arms at 10 mg/kg, po administered 1 hr before stress-challenge by elevated plus-maze test; assay type: functional, organism-based; set-up: dose 10 mg/kg
Summary of the method: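 Male Sprague-Dawley rats (230–280 g) were dosed orally with compound in 0.5% MC, and tested 1 h after dosing. Rats were then placed on the elevated plus-maze (50 cm high) and video-tracked for 5 min for time in and entries into open arms. Results are mean ± S.E., n=16; vehicle vs drug by Dunnett test.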

[4] = target: T2, Corticotropin-releasing factor receptor 1 (Rattus norvegicus, UniProt P35353); assay: Antagonist activity at rat CRF1 receptor expressed in CHO-K1 cells assessed as inhibition of CRF-induced cAMP accumulation after 15 mins by cAMP enzyme immunoassay; assay type: functional, cell-based; summary of the method: as §1
T2 sequence (P35353 whole entry): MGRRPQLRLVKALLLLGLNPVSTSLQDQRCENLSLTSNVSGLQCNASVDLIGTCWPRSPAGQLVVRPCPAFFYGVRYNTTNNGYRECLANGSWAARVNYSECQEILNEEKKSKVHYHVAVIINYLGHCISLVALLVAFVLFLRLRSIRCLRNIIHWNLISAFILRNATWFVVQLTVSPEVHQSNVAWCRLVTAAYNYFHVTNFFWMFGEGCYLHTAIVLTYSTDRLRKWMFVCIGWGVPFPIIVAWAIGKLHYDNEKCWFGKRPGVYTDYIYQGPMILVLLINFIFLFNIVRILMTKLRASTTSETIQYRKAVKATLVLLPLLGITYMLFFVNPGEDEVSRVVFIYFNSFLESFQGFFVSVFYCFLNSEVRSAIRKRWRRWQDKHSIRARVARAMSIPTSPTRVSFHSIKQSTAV

[5] = AUC (0 to infinity) in rat at 10 mg/kg, po; assay type: ADME, organism-based; set-up: time infinity, dose 10 mg/kg, route oral; settings: plasma
Summary of the method: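 Single oral dose of 10 mg/kg in saline containing 0.5% MC (w/v), given to fasted male rats (n = 4). Heparinized jugular vein blood taken at 1, 2, 4, 6, 8, 24, 48, 72 h. Plasma stored at -70 °C. AUC to infinity derived from the plasma concentration time course.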

[6] = AUC (0 to infinity) in rat at 1 mg/kg, iv; assay type: ADME, organism-based; set-up: dose 1 mg/kg, route intravenous, time infinity; settings: plasma
Summary of the method: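 Single iv dose of 1 mg/kg in saline containing 30% HP-β-CD (w/v), given to fasted male rats (n = 4). Plasma stored at -70 °C. AUC derived from the plasma concentration time course.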

[7] = Ratio of drug level in brain to plasma in rat at 10 mg/kg, po after 1 hr; assay type: ADME, organism-based; set-up: dose 10 mg/kg, route oral; settings: read-out: BPR
Summary of the method: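 Rats were dosed orally at 10 mg/kg. Kp was calculated as brain content divided by plasma concentration, 1.0 h after dosing.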

[8] = Oral bioavailability in rat at 10 mg/kg; assay type: ADME, organism-based; settings: in vivo; summary of the method: as §2
[9] = Cmax in rat at 10 mg/kg, po; assay type: ADME, organism-based; set-up: dose 10 mg/kg, route oral; settings: in vivo; summary of the method: as §2
[10] = Tmax in rat at 10 mg/kg, po; assay type: ADME, organism-based; set-up: dose 10 mg/kg, route oral; settings: in vivo; summary of the method: as §2
[11] = Half life in rat at 1 mg/kg, iv; assay type: ADME, organism-based; set-up: dose 1 mg/kg, route intravenous; settings: in vivo; summary of the method: as §2
[12] = Half life in rat at 10 mg/kg, po; assay type: ADME, organism-based; set-up: dose 10 mg/kg, route oral; settings: in vivo; summary of the method: as §2
[13] = Volume of distribution at steady state in rat at 1 mg/kg, iv; assay type: ADME, organism-based; set-up: dose 1 mg/kg, route intravenous; settings: in vivo, read-out: Vdss; summary of the method: as §2

EC50 [1] [nM]	IC50 [2] [nM]	Compound	further results
28.9	4.4	C=CCN(c1cc(N(CCC)CCC)n2nccc2n1)c1ccc(OC)cc1Cl	
18.6	31.6	CCCN(CCC)c1cc(N(CC)c2ccc(OC)cc2Cl)nc2ccnn12	
	67	CCCN(CCC)c1cc(N(C)c2ccc(OC)cc2Cl)nc2nccn12	
32.2	7.1	CCC(CC)n1ccc2c(Cc3c(C)cc(C)cc3C)nc3ccnn3c21	
3.5	2.4	CCc1cc(OC)ccc1Nc1nc2ccnn2c2c1ccn2C(CC)CC	
4.1	6.1	CCC(CC)n1ccc2c(Nc3c(C)cc(C)cc3C)nc3ccnn3c21	
58	16	CCC(CC)Nc1c(C)c(Nc2ccc(OC)cc2Cl)nc2ncnn12	
75.7	418	CCCN(CCC)c1cc(N(CCC)c2ccc(OC)cc2Cl)nc2ccnn12	
856	76.7	C=C(C)CN(c1cc(N(CCC)CCC)n2nccc2n1)c1ccc(OC)cc1Cl	
46	12	CCCN(CCC)c1c(C)c(Nc2ccc(OC)cc2Cl)nc2nccn12	
234	113	CCCN(CCC)c1c(C(C)C)c(Nc2ccc(OC)cc2Cl)nc2ccnn12	
	213	CCCN(CCC)c1cc(N(CC2CC2)c2ccc(OC)cc2Cl)nc2ccnn12	
95	32	CCCc1c(Nc2ccc(OC)cc2Cl)nc2ccnn2c1N(CCC)CCC	
4.4	15	CCCN(CCC)c1cc(N(COC)c2ccc(OC)cc2Cl)nc2ccnn12	
0.7	3.2	CCC(CC)n1ccc2c(Nc3ccc(OC)cc3Cl)nc3ccnn3c21	
889	33	CCCN(CCC)c1cc(N(C)c2ccc(OC)cc2Cl)nc2ncnn12	

EC50 [1] [nM]	IC50 [2] [nM]	Compound	further results
113	14	CCC(CC)Nc1cc(Nc2ccc(OC)cc2Cl)nc2ccnn12	
76	42	CCCN(CCC)c1cc(N(CC)c2ccc(OC)cc2Cl)nc2nccn12	
	680	CCCN(CCC)c1cc(N(CCOC)c2ccc(OC)cc2Cl)nc2ccnn12	
	308	CCCN(CCC)c1c(C2CCCC2)c(Nc2ccc(OC)cc2Cl)nc2ccnn12	
	340	CCCCc1c(Nc2ccc(OC)cc2Cl)nc2ccnn2c1N(CCC)CCC	
26	20	CCCN(CCC)c1nc(N(C)c2ccc(OC)cc2Cl)nc2ccnn12	
367	42	CCC(CC)Nc1cc(N(C)c2ccc(OC)cc2Cl)nc2ncnn12	
883	13	CCCN(CCC)c1c(OC)c(Nc2ccc(OC)cc2Cl)nc2ccnn12	
4	8	CCCN(CCC)c1c(C)c(Nc2ccc(OC)cc2Cl)nc2ccnn12	clearance [3]: 186 mL/min/kg; Activity (Rattus norvegicus): Active; EC50 [4]: 81 nM; AUC(0-inf) [5]: 153 ng·h/mL; AUC(0-inf) [6]: 96 ng·h/mL; Kp at 1 h [7]: 6.2; bioavailability [8]: 16%; Cmax [9]: 27.4 ng/mL; Tmax [10]: 4 h; half-life [11]: 1.7 h; half-life [12]: 3.4 h; Vd [13]: 14.4 L/kg
9	8	CCCN(CCC)c1c(C)c(Nc2ccc(OC)cc2Cl)nc2ncnn12	
7.4	7.4	CCC(CC)Nc1c(C)c(Nc2ccc(OC)cc2Cl)nc2ccnn12	
97	20	CCCN(CCC)c1cc(N(C)c2ccc(OC)cc2Cl)nc2ccnn12	
3.9	4.7	CCc1cc(Cl)ccc1Nc1nc2ccnn2c2c1ccn2C(CC)CC	
53	61	CCCN(CCC)c1cc(Nc2ccc(OC)cc2Cl)nc2ccnn12	
5.6	7	CCc1ccc(Oc2nc3ccnn3c3c2ccn3C(CC)CC)c(OC)c1	
8.6	4.2	CCCN(CCC)c1c(CC)c(Nc2ccc(OC)cc2Cl)nc2ccnn12	
